Assay [1] can be described thus: Her2 expression decrease, cell viability multiplex – SKBR3 breast tumor cells, AlphaScreen, ATP viability, primary screen (AID 461;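 active = Her2 level under about 52% in both replicate screens, with viability over 70% of control, limit read from the data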;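 as to Her2 level: lower value means less Her2 protein in the cells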;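 as to viability: percent of carrier control wells set as 100% viability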). The following applies: SKBR3 Her2 protein level, 18-24 h, measured here: SKBR3 viability, ATP luminescence, at 10 µM.
Assay [2] deals with Receptor tyrosine-protein kinase erbB-2 (Homo sapiens) (UniProt P04626). The description is as above. The note with it: 18-24 h, at 10 µM, stronger effect = lower value.
Receptor tyrosine-protein kinase erbB-2 (Homo sapiens), sequence (P04626 whole entry, looked up): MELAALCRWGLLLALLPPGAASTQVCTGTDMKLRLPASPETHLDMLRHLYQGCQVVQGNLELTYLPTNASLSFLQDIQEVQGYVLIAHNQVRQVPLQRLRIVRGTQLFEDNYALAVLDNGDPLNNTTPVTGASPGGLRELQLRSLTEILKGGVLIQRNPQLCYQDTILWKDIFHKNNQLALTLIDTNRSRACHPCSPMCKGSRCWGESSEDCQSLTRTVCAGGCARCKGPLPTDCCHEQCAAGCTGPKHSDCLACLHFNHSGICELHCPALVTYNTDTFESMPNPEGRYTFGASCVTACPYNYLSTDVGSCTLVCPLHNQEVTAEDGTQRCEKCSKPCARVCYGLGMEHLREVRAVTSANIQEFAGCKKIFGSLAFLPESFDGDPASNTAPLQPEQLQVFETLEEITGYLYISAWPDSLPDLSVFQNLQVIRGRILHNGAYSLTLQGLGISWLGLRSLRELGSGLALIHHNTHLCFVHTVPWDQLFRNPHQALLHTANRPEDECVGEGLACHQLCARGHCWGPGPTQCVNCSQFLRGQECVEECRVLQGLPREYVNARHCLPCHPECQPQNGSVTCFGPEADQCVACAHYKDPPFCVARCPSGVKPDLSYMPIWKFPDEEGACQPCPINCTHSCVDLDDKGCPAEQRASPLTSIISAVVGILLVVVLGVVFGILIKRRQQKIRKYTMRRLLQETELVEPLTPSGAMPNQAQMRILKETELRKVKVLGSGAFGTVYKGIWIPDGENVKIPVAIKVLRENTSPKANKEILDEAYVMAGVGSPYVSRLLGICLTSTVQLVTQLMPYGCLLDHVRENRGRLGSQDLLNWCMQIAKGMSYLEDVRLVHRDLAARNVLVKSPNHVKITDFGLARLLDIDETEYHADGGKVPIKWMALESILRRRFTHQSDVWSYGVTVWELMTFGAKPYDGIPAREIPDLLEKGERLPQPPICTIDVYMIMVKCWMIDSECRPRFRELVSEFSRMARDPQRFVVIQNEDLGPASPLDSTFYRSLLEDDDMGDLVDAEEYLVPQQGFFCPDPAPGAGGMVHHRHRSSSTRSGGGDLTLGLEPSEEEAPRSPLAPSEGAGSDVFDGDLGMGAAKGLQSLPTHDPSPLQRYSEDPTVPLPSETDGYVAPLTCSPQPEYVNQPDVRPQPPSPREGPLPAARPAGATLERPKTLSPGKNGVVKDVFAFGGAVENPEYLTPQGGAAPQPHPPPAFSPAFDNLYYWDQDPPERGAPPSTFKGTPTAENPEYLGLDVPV
A short description of assay [3]: reduced viability of SK-BR-3 breast cancer cells – cell-based, 24 h, human, pilot screen (AID 572).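 Also: compound exposure lasted between 18 and 24 h rather than exactly 24 h; 100% = carrier-treated control wells.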 The note with it: SK-BR-3 viability, CellTiter-Glo luminescence, at 10 µM, stronger effect = lower value.
Assay [4] can be described thus: HUVEC growth inhibition – cell-based, human, primary screen (AID 575;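 active = viability at or below 30% in both replicate assays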;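 also: 100% = median of untreated cell wells with 0.1% DMSO on each plate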). The following applies: HUVEC proliferation, CellTiter-Glo luminescence, 72 h; at 10 µM; stronger effect = lower value. The gist of the method: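 Material: primary human umbilical vein endothelial cells / Schedule: 72 h exposure, 37 °C, 5% CO2, 30 min RT equilibration / Signal: ATP-based CellTiter-Glo luminescent read / Read-out basis: percent of median DMSO-control luminescence / Control set: 32 DMSO-only cell-control wells (high), 32 MePR drug-control wells (low) per plate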

Assay [5] is described as follows: H69AR cell proliferation blockers – human, duplicate replicates, primary screen (AID 580;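 active = viability at or under a set limit in both replicates, limit being median viability minus 3 SD, cut at about 48% in these data, passing the limit was not always enough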;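 also: 100% = mean luminescence of untreated wells and 0% = no signal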). The following applies: H69AR lung tumor cells viability, ATP luminescence, 72 h; at 10 µM; stronger effect = lower value.
The nature of assay [6]: MRP1 drug-resistance reversers in H69AR cells – cell-based, doxorubicin co-treatment, pilot screen (AID 601;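 active = viability loss from added drug above about 55%, and viability with drug at most 40%, in both replicates, limit read from the data, passing the limit was not always enough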). The note with it: CellTiter-Glo, 72 h, at 10 µM; for differential viability (reversal): stronger effect = higher value.
The nature of assay [7]: yeast transport mutant growth inhibition pilot in 384-well plates, post-Golgi transport modulator project (AID 636; in the data active = inhibition above about 31%). The following applies: absorbance 615 nm, about 18 h, stronger effect = higher value.
A short description of assay [8]: growth suppression of yeast trafficking mutant, preliminary HTS, modulators of trafficking downstream of Golgi apparatus project, 1536-format plate, OD 615 nm (AID 637; in the data active = inhibition above about 30%). The following applies: yeast transport mutant growth, absorbance 615 nm, 18 h; stronger effect = higher value.
Where [9] appears, read: H69AR cells + 2 uM doxorubicin, measured here: viability with 2 uM doxorubicin, stronger effect = lower value.
The mark [10] stands for this setting: H69AR cells, compound alone cytotoxicity.

Activity calls are given as the source filed them.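 The calls were made as follows, unless noted: active = viability at or below 10% of carrier control in both of two separate runs; inconclusive = viability at or below 10% in only one of the two runs; inactive = the rest.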

Regarding `CSC1=NCCN1C(=O)c1ccc(S(=O)(=O)N2CCCC2)cc1`, the viability is 111% in assay [1]; 111% (inactive) in assay [3]; 91.2% (inactive) in assay [4]; 91.3% (inactive) in assay [5]; 92.4% in assay [6] (setting [9]); 91.3% in assay [6] (setting [10]). In assay [2], the Her2 level was 107% (inactive). In addition, the differential viability (reversal) in assay [6] (H69AR cells + 2 uM doxorubicin) is -1.11% (inactive). In addition, the inhibition was 0.77% (inactive) in assay [7] and -3.17% (inactive) in assay [8].
Take `O=C(Oc1ccc(Cl)cc1N1C(=O)CCC1=O)c1ccco1`: the viability in assay [1] was 96.5%; in assay [3], 96.5% (inactive); in assay [4], 78% (inactive); in assay [5], 90.9% (inactive); in assay [6] (setting [9]), 87.3%; in assay [6] (setting [10]), 90.9%. Further, the Her2 level in assay [2] is 74% (inactive). Moreover, the differential viability (reversal) in assay [6] (H69AR cells + 2 uM doxorubicin) was 3.6% (inactive). Also, the inhibition in assay [7] was -3.65% (inactive); in assay [8] it was 2.46% (inactive).
In the case of `C#CCSc1nnc(-c2ccccc2)c(=O)[nH]1`, the viability in assay [1] is 92.5%; in assay [3], 92.5% (inactive); in assay [4] it was 89.4% (inactive); in assay [5] it was 94.7% (inactive); in assay [6] (setting [9]) it was 91.5%; in assay [6] (setting [10]) it was 94.7%. For the same molecule, the Her2 level in assay [2] is 91% (inactive). Further, the differential viability (reversal) in assay [6] (H69AR cells + 2 uM doxorubicin) was 3.12% (inactive). In addition, the figures for the inhibition in assay [7] and in assay [8] were -3.92% (inactive) and -5.9% (inactive), respectively.
For the molecule `C1CCc2nnc(-c3nnc4n3CCCCC4)n2CC1`, the viability was 86.5% in assay [1]; 86.5% (inactive) in assay [3]; 104% (inactive) in assay [4]; 93% (inactive) in assay [5]; 86.4% in assay [6] (setting [9]); 93% in assay [6] (setting [10]). Further, the Her2 level in assay [2] is 99.5% (inactive). Besides, the differential viability (reversal) in assay [6] (H69AR cells + 2 uM doxorubicin) was 6.52% (inactive). Moreover, the inhibition was -1.28% (inactive) in assay [7] and 1.67% (inactive) in assay [8].
Consider `Cn1c(=O)n(C)c2cc(CNc3ccc(N4CCOCC4)c(C(=O)O)c3)ccc21`, for which the viability in assay [1] was 107%; in assay [3] it was 107% (inactive); in assay [4], 113% (inactive); in assay [5], 89.6% (inactive); in assay [6] (setting [9]), 92.2%; in assay [6] (setting [10]) it was 89.6%. Also, the Her2 level in assay [2] was 89.5% (inactive). Besides, in assay [6] (H69AR cells + 2 uM doxorubicin), the differential viability (reversal) was -2.67% (inactive). The inhibition is -3.33% (inactive) in assay [7] and 0.49% (inactive) in assay [8].
In the case of `Cc1nc2ccc(NC(=O)N3CCOCC3)cc2s1`, the viability was 87.5% in assay [1]; 87.5% (inactive) in assay [3]; 93.8% (inactive) in assay [4]; 89.8% (inactive) in assay [5]; 85.6% in assay [6] (setting [9]); 89.8% in assay [6] (setting [10]). The Her2 level in assay [2] is 79.5% (inactive). Also, the differential viability (reversal) in assay [6] (H69AR cells + 2 uM doxorubicin) was 4.26% (inactive). Moreover, the inhibition in assay [7] was -4.34% (inactive); in assay [8], -1.27% (inactive).
Turning to `Nc1nnc(-c2cn(-c3ccccc3)nc2-c2ccccc2)o1`, the viability in assay [1] is 73%; in assay [3], 73% (inactive); in assay [4], 77.3% (inactive); in assay [5] it was 91.2% (inactive); in assay [6] (setting [9]), 80.5%; in assay [6] (setting [10]), 91.2%. Also, in assay [2], the Her2 level was 131% (inactive). For the same molecule, the differential viability (reversal) in assay [6] (H69AR cells + 2 uM doxorubicin) is 10.7% (inactive). Moreover, the inhibition in assay [7] was 2.47% (inactive); in assay [8] it was -15.5% (inactive).
Turning to `CCC(=O)Nc1c2c(nn1-c1ccccc1C)CSC2`, the viability in assay [1] was 86.5%; in assay [3] it was 86.5% (inactive); in assay [4] it was 104% (inactive); in assay [5] it was 102% (inactive); in assay [6] (setting [9]) it was 89.4%; in assay [6] (setting [10]), 102%. Also, the Her2 level in assay [2] is 89.5% (inactive). Moreover, in assay [6] (H69AR cells + 2 uM doxorubicin), the differential viability (reversal) was 12.8% (inactive). Besides, the inhibition in assay [7] was -4.42% (inactive); in assay [8] it was -3.65% (inactive).
Take `CCOC(OCC)P(=O)(C(C)C)C(C)C`: the viability in assay [1] was 87%; in assay [3], 87% (inactive); in assay [4] it was 103% (inactive); in assay [5] it was 91.8% (inactive); in assay [6] (setting [9]), 88.6%; in assay [6] (setting [10]), 91.8%. Also, the Her2 level in assay [2] is 87% (inactive). Also, the differential viability (reversal) in assay [6] (H69AR cells + 2 uM doxorubicin) was 3.12% (inactive). Besides, the results for the inhibition in assay [7] and in assay [8] were -1.17% (inactive) and -5.08% (inactive), respectively.
In the case of `O=C(Cn1ccc2ccccc2c1=O)NCCC(=O)NC1CCN(Cc2ccccc2)CC1`, the viability in assay [1] was 58%; in assay [3], 58% (inactive); in assay [4], 107% (inactive); in assay [5], 100% (inactive); in assay [6] (setting [9]), 82.8%; in assay [6] (setting [10]), 100%. In assay [2], the Her2 level is 106% (inactive). The differential viability (reversal) in assay [6] (H69AR cells + 2 uM doxorubicin) was 17.5% (inactive). The figures for the inhibition in assay [7] and in assay [8] were 3.29% (inactive) and -4.91% (inactive), respectively.
As for `CC1CCN(S(=O)(=O)c2ccc(S(=O)(=O)NCC(=O)C(C)(C)C)cc2)CC1`, the viability in assay [1] is 108%; in assay [3], 108% (inactive); in assay [4], 92.7% (inactive); in assay [5], 91.8% (inactive); in assay [6] (setting [9]), 85.3%; in assay [6] (setting [10]), 91.8%. The Her2 level in assay [2] was 97% (inactive). The differential viability (reversal) in assay [6] (H69AR cells + 2 uM doxorubicin) is 6.57% (inactive). For the same molecule, the inhibition was -6.97% (inactive) in assay [7] and -8.23% (inactive) in assay [8].
For `Cc1cc(C(=O)N2CCN(c3ncccn3)CC2)cs1`, the viability in assay [1] was 90%; in assay [3], 90% (inactive); in assay [4] it was 104% (inactive); in assay [5], 102% (inactive); in assay [6] (setting [9]) it was 90.8%; in assay [6] (setting [10]), 102%. Also, in assay [2], the Her2 level was 94.5% (inactive). The differential viability (reversal) in assay [6] (H69AR cells + 2 uM doxorubicin) was 11.2% (inactive). Moreover, the inhibition in assay [7] is -5.87% (inactive); in assay [8], -1.15% (inactive).
With `O=C(Cn1ccc2ccccc2c1=O)Nc1ccc2c(c1)OCO2`, the viability in assay [1] is 104%; in assay [3], 104% (inactive); in assay [4], 95.7% (inactive); in assay [5], 107% (inactive); in assay [6] (setting [9]) it was 92.2%; in assay [6] (setting [10]), 107%. For the same molecule, the Her2 level in assay [2] is 95.5% (inactive). In assay [6] (H69AR cells + 2 uM doxorubicin), the differential viability (reversal) was 14.8% (inactive). For the same molecule, the inhibition in assay [7] is 1.49% (inactive); in assay [8] it was -3.17% (inactive).
Turning to `[O-][n+]1c2c(nn1-c1ccccc1Cl)-c1nonc1CC2`, the viability was 102% in assay [1]; 102% (inactive) in assay [3]; 115% (inactive) in assay [4]; 105% (inactive) in assay [5]; 85.5% in assay [6] (setting [9]); 105% in assay [6] (setting [10]). The Her2 level in assay [2] is 85% (inactive). Besides, the differential viability (reversal) in assay [6] (H69AR cells + 2 uM doxorubicin) is 20% (inactive). Further, the inhibition was -5.54% (inactive) in assay [7] and -0.67% (inactive) in assay [8].
Turning to `Cc1ccc(C)c(S(=O)(=O)NCc2ccc(C(=O)N3CCN(C)CC3)cc2)c1`, the viability in assay [1] was 99.5%; in assay [3] it was 99.5% (inactive); in assay [4] it was 89.7% (inactive); in assay [5], 91.7% (inactive); in assay [6] (setting [9]), 86.5%; in assay [6] (setting [10]), 91.7%. Also, the Her2 level in assay [2] was 85.5% (inactive). In addition, the differential viability (reversal) in assay [6] (H69AR cells + 2 uM doxorubicin) was 5.15% (inactive). Moreover, the inhibition in assay [7] was -5.68% (inactive); in assay [8], -3% (inactive).

For the origin of these results see PubChem BioAssay.
